Screens from PubChem.
Many of the other results were omitted from the sample, so hits are more common in it than they were.
L major viab – reduces viability of Leishmania major promastigotes; inhibition, % at 10 µM; resazurin fluorescence viability; 200,000 compounds, 9% hits;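 also: promastigotes grown with compound for 44 hours at 28 °C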
Diaphorase inh – inhibits diaphorase or chemically oxidizes, flagging diaphorase assay artifacts; diaphorase resazurin-to-resorufin fluorescence, NADH, 16 min; bacterial (C. kluyveri) enzyme, not human; inhibition, % at 20 µM; 190,000 compounds, 0.69% hits; AID 1217;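 active = primary screen inhibition at 20 µM above a set limit, cut at about 50% in these data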;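 also: plate controls were DMSO with full reaction for no effect and wells lacking NADH for full effect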
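Detection: fluorescence of resorufin formed from resazurin, Ex 544/Em 590 nm; test system: Clostridium kluyveri diaphorase enzyme; amount: 0.14 U/mL diaphorase, enzyme working solution; times: 16-min room-temperature incubation before reading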
PfG6PD inh – PfG6PD (Plasmodium falciparum) enzyme inhibition. PfGluPho enzyme, NADPH resazurin-diaphorase fluorescence. inhibition, % at 20 µM. 350,000 compounds, 0.78% hits. AID 504690;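 active = inhibition reaching at least a set limit at 20 µM in the primary screen, cut at about 59% in these data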;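 also: 0% = DMSO wells with substrate and 100% = DMSO wells lacking glucose-6-phosphate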
Diaph act CS – diaphorase activation or chemical reduction counter-screen. Diaphorase/resazurin coupled assay, resorufin fluorescence, 16 min; stronger effect = higher value; 1 = vehicle wells, 0 = NADH-free wells. activation factor at 20 µM. 190,000 compounds, 0.005% hits. AID 1229;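 active = diaphorase activity raised at least twofold by the compound at 20 µM; inactive = activation factor below 2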
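Material: purified diaphorase enzyme from Clostridium kluyveri / Medium: HEPES pH 7.4 buffer with MgCl2 and Tween 20 / Schedule: enzyme reaction of 16 min at room temperature / Measured by: resorufin fluorescence, excitation 544 nm, emission 590 nm / Evaluation: rise in resorufin formation, marking diaphorase activation or chemical reduction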
DTT redox prof – compounds producing H2O2 with reducing agent – biochemical, NIH compound library profiling, artefact control for MLSCN library redox annotation, primary screen | DTT-dependent redox cycling H2O2, phenol red/HRP absorbance; 100% = 100 µM peroxide control, 0% = buffer | activation, % at 10 µM | 200,000 compounds, 0.03% hits | AID 878;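 active = activation of at least 50% relative to the plate's high and low controls in the primary single-dose screen; inactive = activation below 50%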;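 also: compound incubated with DTT at 0.8 mM final as the reducing agent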
G6PDH counter – inhibits Leuconostoc G6PDH, flagging false hits in G6PDH-based assays; 200,000 compounds, 0.12% hits; inhibition, % at 5 µM; Purified L. mesenteroides G6PDH, diaphorase/resazurin coupled fluorescence, 45 min
Numbers without * were called inactive; . = no result shown. Rule as the data show it, unless noted: active = inhibition above about 50%; inactive = the rest.

SMILES	L major viab	Diaphorase inh	PfG6PD inh	Diaph act CS	DTT redox prof	G6PDH counter
O=C1CC(c2ccco2)Sc2nc3ccccc3n21 (stereo not given)	-7	51*	3	0.5	0	12
CCCCc1ccc(NC(=O)CSC2=NN3CCCC(=O)N=C3S2)cc1	.	.	7	.	.	.
C[n+]1ccccc1/C=C1\Sc2ccccc2N1CCO	.	.	-1	.	.	.
CCCCN1C(=O)C(CC(=O)NCc2ccco2)CC(C(=O)N2CCOCC2)=C1C (stereo not given)	.	.	-2	.	.	.
CC(=O)Nc1ccc(NS(=O)(=O)c2cccc3nonc23)cc1	.	.	-14	.	.	.
C/C(=N\NC(=O)COc1ccc(C)cc1Br)c1cc([N+](=O)[O-])cs1	59*	9	-5	0.9	-1	16
C=CCn1c(N)c(C(=O)NCC2CCCO2)sc1=S (stereo not given)	2	1	20	1	1	16
Cc1c(-n2c(SCC(N)=O)nc3ccccc3c2=O)c(=O)n(-c2ccccc2)n1C	-3	6	24	0.9	-2	0
CCOc1cc(/C=N/Nc2ncnc(Cl)c2N)ccc1O	19	10	-1	0.9	-1	9
Cc1ccc(-n2cc(CNCCc3cscn3)c(-c3ccc(F)cc3)n2)cc1	75*	8	3	0.9	0	5
CC1CN(c2nc3c(c(=O)n(C)c(=O)n3C)n2Cc2c(F)cccc2Cl)CC(C)O1 (stereo not given)	8	7	-2	0.9	-3	0
Cc1noc(C)c1CCC(=O)N1CCCC(N2CCN(c3ccc(F)cc3)CC2)C1 (stereo not given)	.	.	-5	.	.	.
O=C(NC1(C(=O)NC2CCCC2)CCCCC1)c1ccc2c(c1)OCO2	57*	6	5	0.9	-3	3
N=c1c2c(-c3ccccc3)c(-c3ccccc3)n(Cc3ccccc3)c2ncn1CCCn1ccnc1	100*	-43	5	1.4	2	-2
O=C(Cc1cccc2ccccc12)N/N=C1\CCCc2ccccc21	64*	16	2	0.8	-14	2
S=C(Nc1ccccc1Cl)N(Cc1cccnc1)Cc1ccco1	95*	12	-19	0.9	-2	10
CC(O)CNCCCOc1cccc(C(F)(F)F)c1 (stereo not given)	67*	-7	7	1.1	0	7
Cc1ccc(S(=O)(=O)c2cc3c(=O)n4ccccc4nc3n(Cc3ccco3)c2=N)cc1C	56*	33	-3	0.7	1	3
Cc1cc(C)n(CCOc2ccc(Cl)cc2Cl)n1	4	16	15	0.8	0	7
CCOC(=O)C(C(=O)OCC)c1cc(Br)c2noc3c2c1C(=O)c1ccccc1-3	100*	62*	84*	0.4	2	56*
CCOc1cc(/C=N/N=C(/N)c2nonc2N)cc(Br)c1OCc1ccc(Cl)cc1	10	15	6	0.8	0	9
O=C(Cn1c(=O)sc2ccccc21)Nc1ccc(S(=O)(=O)N2CCCC2)cc1	80*	18	-14	0.8	0	-4
COc1cc(/C=N/NC(=O)c2cc3ccccc3cc2O)ccc1OCCN1CCCCC1	7	89*	51	0.1	0	-3
CC(C)(C)c1ccc(/C=C/C(=O)c2ccc(NC3=NCCCS3)cc2)cc1	100*	10	11	0.9	0	-30
COc1ccc(CN2CCN(CCc3ccccc3)C(CCO)C2)c(O)c1 (stereo not given)	87*	19	5	0.8	-2	18
SMILES	L major viab	Diaphorase inh	PfG6PD inh	Diaph act CS	DTT redox prof	G6PDH counter
CCn1c(SCC(=O)Nc2cccc(C)n2)nc2c1c(=O)n(C)c(=O)n2C	1	6	0	0.9	-2	8
COc1ccc(S(=O)(=O)N(C)C[C@H]2Oc3ncc(C#CC4(O)CCCC4)cc3C(=O)N([C@@H](C)CO)C[C@@H]2C)cc1	.	.	16	.	.	.
COc1cc(/C=N/NC(=S)N/N=C/c2cc(OC)c(OC)c(OC)c2)cc(OC)c1OC	55*	-8	5	1.1	-1	14
O=c1c2ccccc2nc(SCc2ccc([N+](=O)[O-])cc2)n1-c1ccccc1	54*	11	2	0.9	3	2
CCn1c2ccccc2c2cc(NC(=O)CSc3nnc(-c4cccc(C)c4)o3)ccc21	92*	10	21	0.9	0	7
CCCC(=O)Nc1ccc(C(=O)N/N=C/c2ccc([N+](=O)[O-])o2)cc1	99*	33	11	0.7	0	16
CCOc1ccccc1NC(=O)CSc1nnc(-c2ccco2)n1Cc1ccco1	13	11	9	0.9	0	2
COc1ccc(-c2nnc(SCC(=O)c3ccc(O)cc3O)o2)cc1	.	.	10	.	.	.
COc1ccccc1NS(=O)(=O)c1cc(NC(=O)c2sccc2C)ccc1N1CCOCC1	.	.	5	.	.	.
CCOC(=O)c1cn2ccc(C)cc2n1	-3	17	-7	0.8	0	19
O=C(O)c1ccc(Nc2nc3c(s2)CCCC3)cc1	7	9	25	0.9	-1	5
COC(=O)c1ccc(COC(=O)C(CCSC)NC(=O)COc2ccccc2)cc1 (stereo not given)	.	.	13	.	.	.
CCCC(=O)NC(c1cccs1)c1cc([N+](=O)[O-])c2cccnc2c1O (stereo not given)	-4	43	7	0.6	0	42
Cc1ccccc1CC1(CO)CCCN(C(=O)CCCN2CCCCC2=O)C1 (stereo not given)	-5	-11	-6	1.1	6	8
OC(CNCC1CCCO1)Cn1c2ccccc2c2ccccc21 (stereo not given)	25	10	-1	0.9	-1	2
O=C(CSc1nc2ccccc2c(=O)n1CCCN1CCOCC1)c1c[nH]c2ccccc12	53*	18	14	0.8	0	10
CC1CCCC(NC(=O)CSC2CCCCC2)C1C (stereo not given)	5	11	5	0.9	0	5
CCN(CC)CC#CCOC(c1ccccc1)c1ccccc1	98*	4	-3	1	0	0
Fc1ccc(C(c2nnnn2CCc2ccccc2)N2CCCc3ccccc32)cc1 (stereo not given)	76*	28	19	0.7	0	6
COc1ccc(CC(C)N2CCN(c3ccccc3)CC2)cc1OC (stereo not given)	78*	11	9	0.9	0	-4
CC1CCCC(NC(=O)NC(=O)CCl)C1C (stereo not given)	99*	3	-5	1	0	12
CCN1C(=O)/C(=C2/Sc3ccc(OC)cc3N2C)SC1=Nc1cccc(O)c1	99*	11	-4	0.9	4	6
COc1ccc(C)cc1S(=O)(=O)N(CC(=O)Nc1ccc2c(c1)OCCO2)Cc1ccccc1	74*	18	11	0.8	0	-3
Cc1cccc(NC(=O)C2c3ccccc3Oc3ccccc32)n1	18	14	-7	0.9	-1	9
O=C(CNC(=O)c1ccccc1C(F)(F)F)N/N=C/c1cccs1	.	.	-5	.	.	.
CCCCC(=O)Nc1cccc(-c2nn3c(C)nnc3s2)c1	3	8	13	0.9	0	2
